Holding throughout (format): cell-based
In one experiment the target is T1, rP2X2 Arg290Gln (Rattus norvegicus, UniProt P49653, R290Q).
T1 sequence (P49653 1-472 R290Q): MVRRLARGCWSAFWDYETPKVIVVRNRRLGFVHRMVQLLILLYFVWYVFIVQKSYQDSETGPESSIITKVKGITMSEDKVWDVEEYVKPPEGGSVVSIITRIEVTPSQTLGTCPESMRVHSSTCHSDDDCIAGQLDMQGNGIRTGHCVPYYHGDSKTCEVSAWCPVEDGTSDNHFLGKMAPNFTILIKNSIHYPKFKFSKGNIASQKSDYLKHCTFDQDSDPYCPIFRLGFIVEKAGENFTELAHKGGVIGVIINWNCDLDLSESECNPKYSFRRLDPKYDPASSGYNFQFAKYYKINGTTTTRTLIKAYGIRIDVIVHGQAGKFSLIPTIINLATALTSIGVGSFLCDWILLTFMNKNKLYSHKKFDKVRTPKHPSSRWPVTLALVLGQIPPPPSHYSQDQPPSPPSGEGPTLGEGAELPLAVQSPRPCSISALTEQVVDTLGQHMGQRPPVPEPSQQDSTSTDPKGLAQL
In words: Two-electrode voltage clamp, oocytes expressing rP2X2 Arg290Gln. An outline of the steps: (§1)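 Mutations were made by site-directed mutagenesis. Xenopus oocytes were injected with rP2X2 mRNA and incubated in L-15 at 18°C. Two-electrode voltage clamp was done 1–2 days later at −40 mV under ND96 perfusion (pH 7.4). ATP concentration-response currents were normalised and fitted to a one-component Hill equation for EC50 and Hill coefficient. Results are mean ± SEM, tested by one-way ANOVA with Dunnett's test against WT.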
On the technique in general: Two-electrode voltage clamp is typically applied to oocytes expressing channels or transporters.

A further experiment addresses T2, rP2X2 Arg290Lys (Rattus norvegicus, UniProt P49653, R290K).
T2 sequence (P49653 1-472 R290K): T1 sequence (P49653 1-472 R290Q) with Q290K
Briefly: Two-electrode voltage clamp, oocytes expressing rP2X2 Arg290Lys. In short, it runs like this:
as §1

In the next experiment the target is T3, rP2X2 Lys188Gln (Rattus norvegicus, UniProt P49653, K188Q).
T3 sequence (P49653 1-472 K188Q): T1 sequence (P49653 1-472 R290Q) with K188Q, Q290R
Briefly: Two-electrode voltage clamp, oocytes expressing rP2X2 Lys188Gln. In short, it runs like this:
as §1

The target in a further experiment is T4, rP2X2 Thr184Val (Rattus norvegicus, UniProt P49653, T184V).
T4 sequence (P49653 1-472 T184V): T1 sequence (P49653 1-472 R290Q) with T184V, Q290R
Briefly: Two-electrode voltage clamp, oocytes expressing rP2X2 Thr184Val. In short, it runs like this:
as §1

A further experiment concerns the target T5, rP2X2 Ile185Val (Rattus norvegicus, UniProt P49653, I185V).
T5 sequence (P49653 1-472 I185V): T1 sequence (P49653 1-472 R290Q) with I185V, Q290R
In words: Two-electrode voltage clamp, oocytes expressing rP2X2 Ile185Val. An outline of the steps: as §1

By EC50 is commonly meant the concentration needed to bring the measured effect to its halfway point. A high value points to lower potency in that assay.

Substitutions are numbered along the chain they refer to.

For the molecule `Nc1ncnc2c1ncn2[C@@H]1O[C@H](COP(=O)(O)OP(=O)(O)OP(=O)(O)O)[C@@H](O)[C@H]1O` [ATP, Adenosine 5′-triphosphate], the EC50 came out at 4.9 mM on rP2X2 Arg290Gln; 0.46 ± 0.06 mM at rP2X2 Arg290Lys; 8.7 mM on rP2X2 Lys188Gln; 3.2 mM on rP2X2 Thr184Val; 0.023 ± 0.003 mM on rP2X2 Ile185Val. Also, the “Fold increase in EC50 (reduction in sensitivity), Thr184Val versus WT” value at rP2X2 Thr184Val (Thr184Val compared with WT) is 100 fold.
